# An excerpt weighted towards active compounds, which were near 2.2% of everything screened.
# ARFGAP1 inh = inhibits rat ARF GTPase activating protein 1 | Q62848 | Arfgap1-stimulated ARF1 GTP hydrolysis, GDP FP detection | inhibition, % at 16.5 µM | actives 0.26% (n = 360,000);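 active = inhibition above a per-plate limit, mean inhibition of low control wells plus 3 SD, cut at about 25% in these data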;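 note: 0% = DMSO wells with enzyme and 100% = wells lacking Arfgap1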
# Target sequence (Q62848 1-136 limits assumed): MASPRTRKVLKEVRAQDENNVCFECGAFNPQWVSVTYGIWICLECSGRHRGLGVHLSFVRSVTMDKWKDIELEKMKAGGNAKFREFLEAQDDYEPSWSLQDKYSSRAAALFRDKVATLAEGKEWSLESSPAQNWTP
#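 System: truncated rat Arfgap1 GAP domain / Medium: HEPES-based buffer, pH 7.5 / Also added: N-terminally truncated human ARF1-GTP substrate / Incubation: enzyme reaction 120 min at 25 °C after 20 min preincubation / Measured by: FP of antibody-bound GDP Alexa 633 tracer, ex 620/em 688 nm / Replicates: singlicate, each compound tested once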
# ASAP1 GAP inh = inhibitors of human ASAP1 ArfGAP activity. ASAP1-stimulated ARF1 GTP hydrolysis, GDP FP detection. inhibition, % at 16.5 µM. actives 0.19% (n = 360,000); in the data active = inhibition above about 25%;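 note: 0% = vehicle with enzyme and substrate and 100% = no enzyme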
# Target sequence (Q9ULH1 325-724 limits assumed): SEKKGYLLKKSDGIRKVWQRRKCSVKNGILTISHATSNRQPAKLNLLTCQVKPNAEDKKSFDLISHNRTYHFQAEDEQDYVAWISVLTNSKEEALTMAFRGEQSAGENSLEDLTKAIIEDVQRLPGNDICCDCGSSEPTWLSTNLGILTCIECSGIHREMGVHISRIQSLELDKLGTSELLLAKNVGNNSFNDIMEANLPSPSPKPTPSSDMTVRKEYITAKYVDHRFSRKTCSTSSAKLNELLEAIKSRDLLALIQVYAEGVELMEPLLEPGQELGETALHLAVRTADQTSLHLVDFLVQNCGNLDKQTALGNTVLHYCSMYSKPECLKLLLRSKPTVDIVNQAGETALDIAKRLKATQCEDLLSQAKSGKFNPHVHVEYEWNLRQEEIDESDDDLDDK
# NadD block = NadD (S. aureus) enzyme inhibition; purified NadD enzyme, colorimetric absorbance read-out; inhibition, % at 20 µM; actives 0.78% (n = 360,000); AID 602399; in the data active = inhibition above about 26%
# rCAG RNA binder = binds r(CAG) RNA repeats; r(CAG) RNA repeat, TO-PRO-1 dye displacement fluorescence; inhibition, % at 3 µM; actives 1.3% (n = 370,000);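 active = inhibition above the plate cutoff, the mean of all test compounds on that plate plus 3 SD, cut at about 35% in these data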;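 note: 0% = DMSO alone and 100% = 100 µM mitoxantrone as full dye displacement; higher means more dye released from RNA so lower well fluorescence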
# rCAG binder conf = r(CAG) RNA repeat binding, confirmation. inhibition, % at 3 µM. shares compounds with rCAG RNA binder. actives 70% (n = 4,300). TO-PRO-1 dye displacement fluorescence;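 active = inhibition above a per-plate cutoff, the mean inhibition of sample wells plus 3 SD, cut at about 35% in these data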;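 note: loss of TO-PRO-1 fluorescence as compound displaces dye from 1x1 AA loop RNA; 0% = DMSO only wells and 100% = 100 µM mitoxantrone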
# DNA CAG counter = disrupts DNA CAG TO-PRO-1 complex, flagging rCAG hits; shares compounds with rCAG RNA binder; d(CAG) DNA oligo TO-PRO-1 dye displacement, fluorescence; inhibition, % at 3 µM; actives 94% (n = 4,300);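 active = inhibition above its plate's cutoff, the mean test-well inhibition plus 3 SD, cut at about 4.8% in these data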;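 note: 0% = DNA dye mix with DMSO and 100% = 100 µM mitoxantrone; hits displace the dye from DNA and so lower well fluorescence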
# dCAG dye DR = disrupts DNA CAG TO-PRO-1 complex in dose response; IC50, µM; DNA CAG/GTC duplex TO-PRO-1 dye displacement fluorescence; AID 686960; shares compounds with rCAG RNA binder; actives 20% (n = 250); in the data active = IC50 below about 10 µM
# An asterisk follows results filed as active; i = inactive; nt = no result given.
SMILES,ARFGAP1 inh,ASAP1 GAP inh,NadD block,rCAG RNA binder,rCAG binder conf,DNA CAG counter,others
COC(=O)[C@H](C)N(Cc1cn(Cc2ccccc2)nn1)S(=O)(=O)c1ccccc1Br,nt,nt,nt,1,nt,nt,
O=S(=O)(N/N=C\c1cn(-c2ccccc2)nc1-c1ccccc1)c1ccccc1,12,-1,13,35*,44*,13*,
COc1ccccc1Cc1c(C(C)(C)C)nc2c(C)cc(Br)cn12,0,3,nt,9,nt,nt,
Clc1ccccc1C1Nc2cccc3cccc(c23)N1,5,15,29,15,nt,nt,
O=S1(=O)c2ccc(Br)cc2OC[C@@H](c2ccccc2)N1Cc1cn(CCC2OCCO2)nn1,nt,nt,nt,5,nt,nt,
Cc1cc(-c2cc(NC(=O)Cc3c[nH]c4ccccc34)ccc2Nc2cccnc2)ccc1F,8,3,nt,15,nt,nt,
O=C(CSc1nnc(-c2cccs2)n1Cc1ccco1)Nc1ccc(OCc2ccccc2)cc1,nt,nt,nt,9,nt,nt,
CCCOc1ccc(C(=O)Nc2ccc(S(=O)(=O)Nc3onc(C)c3C)cc2)cc1,3,-4,3,49*,28,5.2*,
CCOc1ccc(/C=C2\SC(=S)N(NS(=O)(=O)c3ccccc3)C2=O)cc1OC,6,0,6,79*,71*,35*,
CC(=O)NN1C(=O)/C(=C\c2ccc(C)cc2)SC1=S,0,12,-3,1,nt,nt,
CSc1nsc2nc(=O)c(/C=C3\C(C)=Nc4ccccc43)c(N)n12,1,14,2,42*,25,4.7*,
O=C(C[n+]1ccc2ccccc2c1)c1cccc2ccccc12,-3,-9,1,9,nt,nt,
CCOC(=O)C1=C(C)N=c2s/c(=C\c3ccc(OCC(=O)O)cc3)c(=O)n2C1c1ccccc1 (stereo not drawn),-4,5,14,75*,77*,35*,
Cc1ccc(Nc2nc(-c3ccccc3)cs2)nc1,11,1,4,47*,4,1,
O=C(O)CN1C(=O)/C(=C\c2cccc(OCc3ccccc3F)c2)SC1=S,-16,-5,0,84*,75*,37*,
CCc1ccc(N=C2NC(=O)/C(=C/c3ccc(OCC(=O)O)cc3)S2)cc1,17,11,8,49*,40*,10*,
COC(=O)C[C@H]1C=C[C@@H](NC(=O)c2ccncc2)[C@@H](CO)O1,-4,-13,nt,4,nt,nt,
O=C(Nc1nc2ncccn2c1-c1ccc(C(F)(F)F)cc1)C1CC1,nt,nt,nt,0,nt,nt,
CCOC(=O)C1=C(C)N=c2s/c(=C3/C(=O)Nc4ccccc43)c(=O)n2C1c1ccc(C)cc1 (stereo not drawn),1,1,27,43*,53*,22*,dCAG dye DR=i
Cn1c(/C=N/NC(=O)c2ccccc2Br)nc2ccccc21,-5,4,0,-4,nt,nt,
CC(C)CNC(=O)OCc1cn(Cc2cccc(F)c2F)nn1,nt,nt,nt,0,nt,nt,
COc1ccc2ccccc2c1C=Nn1c(-c2cc(-c3ccccc3)n[nH]2)n[nH]c1=S,nt,nt,nt,70*,58*,27*,
c1ccc(Cn2c(SCC3CCC3)nnc2-c2cccnc2)cc1,nt,nt,nt,-1,nt,nt,
COc1ccc2nc(NC(=O)C(NS(=O)(=O)c3cccs3)C(C)C)sc2c1 (stereo not drawn),-4,1,-5,5,nt,nt,
COc1cc(/C=C2\SC(=O)N(c3ccccc3Cl)C2=O)cc([N+](=O)[O-])c1O,7,7,18,55*,58*,18*,
SMILES,ARFGAP1 inh,ASAP1 GAP inh,NadD block,rCAG RNA binder,rCAG binder conf,DNA CAG counter,others
Cc1ccc(Cc2c(-c3ccc(F)cc3)nc3c(Cl)cc(C(F)(F)F)cn23)cc1,6,4,-2,28,nt,nt,
Cc1c(/C=C2\SC(=Nc3cccc(C(=O)O)c3)NC2=O)c2ccccc2n1C,-7,-3,7,45*,40*,15*,
O=C(Nc1ccc(S(=O)(=O)Nc2cnc3ccccc3n2)cc1)c1cccc(OC(F)F)c1,11,1,-4,55*,35*,6.7*,
CC1(C)CC(=O)N(CC(=O)N2CCN(Cc3ccccc3)CC2)c2ccccc2S1(=O)=O,nt,nt,nt,1,nt,nt,
CCCCN(C(=O)c1ccc(C)o1)c1c(N)n(CC(C)C)c(=O)[nH]c1=O,6,2,-3,1,nt,nt,
Cn1cc(/C=C2\SC(=O)NC2=S)c2ccccc21,-5,-7,11,40*,33,11*,
Fc1cccc2sc(Nc3nc4cc5c(cc4s3)OCO5)nc12,7,-1,28,67*,54*,33*,
Cc1cccc(NS(=O)(=O)c2ccc(C)c(NS(=O)(=O)c3cccs3)c2)c1,-2,-4,-3,36*,28,7.9*,
O=C(O)c1ccc(S(=O)(=O)N(Cc2ccccc2)Cc2ccccc2)cc1,-7,9,-8,16,nt,nt,
O=C(CSc1nnnn1-c1ccccc1)Nc1nsc(-c2ccccc2)n1,-15,-3,1,1,nt,nt,
O=C(CSc1nccc(=O)[nH]1)Nc1ccc2ccccc2c1,-4,-6,-3,9,nt,nt,
CCCCOc1cccc(C(=O)Nc2ccc(S(=O)(=O)Nc3nnc(CC)s3)cc2)c1,-4,-4,10,80*,73*,37*,
O=C(Cc1csc(NC(=O)Nc2cccc(Cl)c2)n1)NCc1ccccn1,-7,-2,2,39*,15,14*,
CNc1ccccc1/C(O)=C(\C#N)C(=O)NCc1cccs1,nt,nt,nt,1,nt,nt,
Cc1ccc(C(=O)O)cc1-c1ccc(C=C2C(=O)c3ccccc3C2=O)o1,-5,-2,8,15,nt,nt,
C=CCN1C(=O)[C@@H](CC(=O)NCCC(C)C)[C@]2(C(=O)OC)CCCCC=C12,nt,nt,nt,1,nt,nt,
COc1cccc2c1C(=O)c1c(O)c3c(c(O)c1C2=O)C[C@@](O)(C(=O)CO)C[C@@H]3O[C@H]1C[C@H](N)[C@H](O)[C@H](C)O1,-1,-9,19,10,nt,nt,
N#Cc1c(-c2ccccc2)cc(-c2cccs2)nc1SCC(=O)O,-2,10,-1,50*,41*,17*,

# From PubChem
